From PubChem
In the library only some 1.8% were active in any assay of this set; here they are far more common.
Hep lipid drop: modulators of hepatic lipid droplet formation. AML12 mouse hepatocytes, oleate lipid droplets, BODIPY imaging. inhibition, % at 6.5 µM. 240,000 tested, 0.4% active. AID 1656;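 active means lipid droplet intensity inhibited by at least 50%, with more than 500 cells counted; inconclusive means wells with under 300 cells, treated as cytotoxic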
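Material – mouse AML12 hepatocyte cell line, fixed after treatment · Compound dosing – one dose, 6.5 µM compound · Times – compound with oleate, overnight · Measured by – Image-based BODIPY and DAPI two-channel analysis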
Jurkat NFkB inh: inhibitors of the PMA/ionomycin-induced NF-kB reporter in Jurkat cells; PMA/ionomycin-induced NF-kB luciferase reporter, luminescence; inhibition, % at 4 µM; 330,000 tested, 0.53% active; in the data active means inhibition above about 50%
H9c2 TAG inh: inhibitors of triacylglycerol accumulation | 230,000 tested, 0.66% active | inhibition, % at 12.5 µM | AID 651582 | H9c2 cells, Nile Red lipid (TAG) fluorescence; cells loaded with 200 µM oleic acid;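 active means pattern-corrected inhibition of lipid staining of at least 50% with the nuclear-stain viability signal not falling by more than 50%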;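 further: 0% = DMSO wells and 100% = triacsin C control wells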
iPSC survival up: enhancers of human iPSC single-cell survival; AID 602274; 360,000 tested, 0.044% active; survival enhancement, % at 20 µM; hiPSC single-cell survival, ATPlite luminescence; 100% = ROCK inhibitor wells, 0% = DMSO; in the data active means survival enhancement above about 18%;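 further: cells exposed to compounds for 16 hours before the ATP read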
697 NFkB inh: lowers PMA/ionomycin-induced NF-kB signal in 697 B cells. 697 B-cell NF-kB luciferase reporter, 16 h. inhibition, % at 4 µM. 330,000 tested, 0.33% active. AID 435022; in the data active means inhibition above about 35%
Gli-Sufu block: antagonists of Gli-Sufu signaling; Sufu-KO-LIGHT fibroblasts, Gli luciferase reporter luminescence; inhibition, % at 5 µM; 340,000 tested, 0.74% active; AID 588413;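 active means inhibition above about 55%, limit read from the data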;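 further: 0% = DMSO-treated cells and 100% = wells with medium but no cells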
H9c2 TAG conf: triacylglycerol accumulation inhibition, confirmation | H9c2 lipid accumulation, Nile Red fluorescence; cells loaded with 200 µM oleic acid | inhibition, % at 12.5 µM | shares compounds with H9c2 TAG inh | 990 tested, 71% active;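 active means mean inhibition across replicates of 40% or more; inactive means mean inhibition below 40%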;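 further: plate controls were DMSO only wells for no effect and Triacsin C treated wells for full effect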
Numbers without * were called inactive; ? = inconclusive; . = no result shown.

SMILES | Hep lipid drop | Jurkat NFkB inh | H9c2 TAG inh | iPSC survival up | 697 NFkB inh | Gli-Sufu block | H9c2 TAG conf
CCN1C(=O)[C@H]2[C@@H](c3ccc(-c4ccc(OC)cc4)c(OC)c3)N[C@@](CC(C)C)(C(=O)OC)[C@H]2C1=O | . | -0.2 | 23.0 | -0.9 | 4.4 | 1.1 | .
CCN(C(=O)COC(=O)c1ccc([N+](=O)[O-])o1)c1cccc2ccccc12 | . | -4.5 | 69.4* | 3.9 | -0.3 | -5.7 | 88.2*
COc1cccc(/C=N/NC(=O)CSc2cccc3cccnc23)c1 | 6.9 | 21.1 | 61.0* | 0.1 | 4.7 | -2.8 | 55.7*
CCCCN(CCCC)C(=O)C1(P(=O)(c2ccccc2)c2ccccc2)CCC1 | -22.0 | -2.9 | 15.5 | 0.5 | -11.9 | 8.5 | .
O=c1cc(-c2ccccc2)nc(SCCOc2ccccc2Cl)[nH]1 | 6.3 | 13.7 | -10.8 | -0.3 | 4.1 | -4.1 | .
CC(C)(C)c1csc(NNC(=O)c2ccc(Br)cc2)n1 | 4.8 | -16.6 | 54.6* | -0.2 | -12.1 | -17.6 | 11.7
C=CCSc1nccc(-c2nn(-c3ccc(C)cc3)ccc2=O)n1 | . | 49.6 | 25.8 | -0.4 | -60.2 | -23.1 | .
COc1ccc(NC(=O)Cn2c(-c3ccccc3)cn(-c3ccc(C)cc3)c2=O)cc1 | 11.6 | 10.4 | 56.5* | -1.9 | -13.2 | -12.9 | 27.3
CN(C)S(=O)(=O)c1ccc(C(=O)Nc2ccc3c(c2)CCC3)cc1 | -7.3 | -42.4 | . | 0.0 | -74.4 | -17.3 | .
O=C(Nc1nc(-c2ccccc2)cs1)C1CCCN(S(=O)(=O)c2cccc([N+](=O)[O-])c2)C1 (stereo not drawn) | -29.5 | 8.1 | 62.2* | -1.4 | 15.6 | 2.4 | 47.2*
Cc1oc2c(cc(NS(=O)(=O)c3ccc(C(C)C)cc3)c3ccccc32)c1C(=O)O | 6.1 | -72.2 | . | -0.7 | -44.3 | 6.7 | .
CCOC(=O)c1[nH]c2ccc(OCC)cc2c1NC(=O)CN1CCN(c2ccccc2)CC1 | . | -2.4 | 58.3* | -0.4 | -50.7 | 6.8 | 40.5*
O=C1OCCC1Sc1nnc(-c2ccc(F)cc2)n1Cc1ccccc1 (stereo not drawn) | -3.7 | -5.3 | . | -0.5 | 1.5 | -0.1 | .
COc1ccccc1NC(=O)C(C)OC(=O)C1CCN(S(=O)(=O)c2ccc(C)c(C)c2)CC1 (stereo not drawn) | . | 9.3 | 0.6 | -0.4 | 9.5 | 15.1 | .
O=c1c2ccccc2nnn1CCc1ccccc1 | . | . | -3.6 | 7.2 | . | . | .
CC(C)(C)[C@H]1COC(=O)[C@H](NC(=O)OCC2c3ccccc3-c3ccccc32)C/C=C\C[C@@H](CC(=O)N[C@H](CO)Cc2ccccc2)C(=O)N1 | . | -4.4 | -6.6 | 0.5 | 10.6 | 39.9 | .
COc1cccc(NC(=O)CSCc2cc(=O)n3ccsc3n2)c1 | 33.6 | 8.9 | . | -0.2 | -7.5 | -8.6 | .
COc1ccc(NS(=O)(=O)c2cccc(C(=O)N/N=C/c3cn(-c4ccccc4)nc3-c3ccccc3)c2)cc1 | 7.7 | -14.1 | 60.2* | -0.7 | -18.7 | -14.3 | 62.1*
Nc1nc(-c2cc(-c3ccccc3)no2)cs1 | 23.1 | -91.5 | . | -0.3 | -197.7 | -84.4 | .
CCCCOc1ccc(NC(=O)C(=O)NCCC2=CCCCC2)cc1 | -0.8 | -41.7 | 63.7* | -0.1 | -29.5 | -11.7 | 8.4
CS(=O)(=O)Oc1ccc2c(c1)O/C(=C\C=C\c1ccccc1)C2=O | -13.8 | 15.9 | 54.3* | -0.6 | -11.7 | -7.4 | 2.9
CN1C(=O)Cc2cc(S(=O)(=O)Nc3ccc(N4CCOCC4)cc3)ccc21 | 7.6 | -18.8 | . | -0.4 | 5.9 | 16.4 | .
CCN1C(=O)[C@H]2[C@@H](c3ccc(-c4ccccc4)c(OC)c3)N[C@@](CC(C)C)(C(=O)OC)[C@H]2C1=O | . | -4.7 | 57.4* | -2.6 | 9.3 | -3.2 | 40.4*
CCOc1ccc(/C=N/NC(=O)c2[nH]c3ccc(C)cc3c2C)cc1 | -5.4 | -3.2 | . | -0.3 | -3.5 | 31.3 | .
C[C@H](O)C#Cc1ccc2c(c1)O[C@@H](CN(C)Cc1ccc(-c3ccccc3)cc1)[C@H](C)CN([C@@H](C)CO)S2(=O)=O | . | . | 64.0* | -1.6 | . | . | 66.3*
SMILES | Hep lipid drop | Jurkat NFkB inh | H9c2 TAG inh | iPSC survival up | 697 NFkB inh | Gli-Sufu block | H9c2 TAG conf
CCOC(=O)c1c(CSC(=N)N)n(-c2ccccc2)c2cc(Br)c(OC(C)=O)cc12 | 36.8 | 0.7 | 61.9* | 0.2 | -0.1 | 4.1 | 67.6*
CSc1cc(-c2ccc(Cl)cc2)n(Cc2ccccc2)c(=O)c1C#N | 7.1 | 3.0 | 64.1* | -1.3 | 10.5 | 1.1 | 36.5
CCOc1ccccc1/C=N/NC(=O)c1c(C)nc2ccc(Br)cn12 | -14.6 | 14.4 | . | 1.3 | 1.1 | -3.3 | .
CCCCC(O)(c1ccc(CC)cc1)C(CN1CCOCC1)c1ccccc1 (stereo not drawn) | 23.8 | 19.9 | . | 0.3 | 1.2 | 3.1 | .
Cc1ccc(-c2nc(NC(=O)c3cc(C(C)(C)C)nn3C)sc2C)cc1Cl | . | 13.6 | 67.9* | -0.1 | -13.2 | 7.2 | 85.5*
CCN(CC)CCCNC(=O)c1cc2c(-c3cccc(OC)c3)nn(C)c2s1 | -28.0 | -85.5 | . | -0.5 | -14.6 | 5.6 | .
COc1ccc(-n2cc(CNCCCn3ccnc3)c(-c3cccc(F)c3)n2)cc1 | -0.8 | 0.0 | . | -5.1 | 0.1 | 23.8 | .
CCc1ccc(C=C2SC(=S)N(CCCC(=O)Nc3ccc(C(=O)O)cc3)C2=O)cc1 | . | . | 21.3 | -3.3 | . | . | .
O=C(Nc1ccc(Cl)cc1F)c1ccc2c(c1)C(=O)N(Cc1ccncc1)C2=O | . | -2.4 | 4.0 | -1.3 | 19.2 | -43.1 | .
Cc1sc(NC(=O)c2oc3ccccc3c2C)c(C#N)c1C | 17.4 | -18.9 | . | -0.7 | 1.0 | -11.2 | .
COc1ccc(NC(=O)C2Cc3c(-c4cccc(C(C)=O)c4)ccnc3O2)cc1 (stereo not drawn) | . | . | 53.9* | 2.1 | . | . | 38.1
O=c1c2ccccc2oc2ccc(NCCCN3CCOCC3)cc12 | -2.9 | -113.7 | -0.6 | 0.6 | -101.9 | -55.5 | .
NC1=NC[C@H](Cc2ccccc2)N1CCc1cc(C(F)(F)F)cc(C(F)(F)F)c1 | 2.9 | 4.1 | 55.2* | 0.6 | 0.0 | 23.9 | 46.0*
CCCCOc1ccc(CSC2=NCCN2)cc1[N+](=O)[O-] | -9.6 | -28.3 | 56.3* | 0.7 | -40.1 | -8.9 | 68.7*
C[C@@H]1CN([C@H](C)CO)C(=O)c2cccc(NC(=O)Nc3ccc(C(F)(F)F)cc3)c2O[C@H]1CN(C)S(=O)(=O)c1cccs1 | . | -2.2 | 70.6* | -2.0 | -4.9 | 16.6 | 62.9*
COCCNC(=O)c1cc2c(-c3ccc(Cl)cc3)nn(C)c2s1 | . | 12.9 | 52.0* | -1.4 | 6.8 | -2.9 | 44.8*
COc1ccc(-c2sc3ccc(OC)cc3c2C#CCCO)cc1 | . | -15.4 | -18.1 | 1.7 | -27.8 | -16.0 | .
C/C(=N\Nc1cc(N2CCOCC2)nc(C)n1)c1ccc(F)cc1 | -0.3 | 10.7 | 52.2* | -0.5 | 15.3 | 18.8 | 38.5
Oc1ccc(C[C@H]2CN([C@@H](Cc3ccccc3)CN3CCCC3CN3C(=S)NC[C@@H]3Cc3ccccc3)C(=S)N2CC2CCCCC2)cc1 (stereo partly drawn) | . | . | . | -1.6 | . | . | .
C=CC[C@H](CC(=O)N(CCO)Cc1ccccc1)C(=O)N[C@H](COC(=O)[C@@H](CC=C)Cc1ccc(F)cc1)Cc1c[nH]c2ccccc12 | . | -7.7 | 25.5 | 0.3 | 4.0 | 20.2 | .
